Drawing on ChEMBL document CHEMBL1177669, “Synthesis and biological study of 3-(phenylsulfonyl)thieno[2,3-e][1,2,3]triazolo[1,5-a]pyrimidines as potent and selective serotonin 5-HT6 receptor antagonists” (Bioorg Med Chem, 2010), this text covers IC50 for 88 compounds.

pIC50: −log10 of the molar value.

The target of the test is 5-hydroxytryptamine receptor 6 (Homo sapiens, UniProt P50406). Description: Antagonist activity at human recombinant 5HT6 receptor expressed in HEK293 cells assessed as inhibition of serotonin-induced cAMP production. The test is classed as functional, cell-based. The method in brief:
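HEK293 cells stably expressing recombinant human 5-HT6R, stimulated with serotonin. cAMP from adenylyl cyclase measured by LANCE. Compounds screened at 5 and 10 μM. IC50 determined for compounds giving more than 50% inhibition of cAMP synthesis at 5 μM.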

Sequence of 5-hydroxytryptamine receptor 6 (P50406 whole entry): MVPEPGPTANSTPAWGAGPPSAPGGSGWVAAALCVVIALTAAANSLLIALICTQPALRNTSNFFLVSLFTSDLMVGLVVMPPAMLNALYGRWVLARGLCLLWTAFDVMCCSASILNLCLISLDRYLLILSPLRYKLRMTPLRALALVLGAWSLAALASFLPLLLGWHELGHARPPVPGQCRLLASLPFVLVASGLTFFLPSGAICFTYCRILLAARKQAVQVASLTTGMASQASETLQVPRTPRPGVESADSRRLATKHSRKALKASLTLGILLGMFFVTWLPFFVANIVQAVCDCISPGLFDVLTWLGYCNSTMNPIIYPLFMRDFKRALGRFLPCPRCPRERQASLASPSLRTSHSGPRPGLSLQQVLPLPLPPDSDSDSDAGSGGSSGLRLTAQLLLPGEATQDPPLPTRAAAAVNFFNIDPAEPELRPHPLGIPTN

As usually defined, the pIC50 is −log10 of the IC50, conventionally taken in molar units. As for `CCN(Cc1ccccc1)c1nc2c(S(=O)(=O)c3cc(C)ccc3C)nnn2c2ccsc12`, the pIC50 was 5.96.

`Cc1ccc(S(=O)(=O)c2nnn3c2nc(NCCC(C)C)c2sccc23)cc1`: the negative-log IC50 (pIC50) is 6.24. On to `Cc1ccc(C)c(S(=O)(=O)c2nnn3c2nc(N2CCCCC2)c2sccc23)c1`, for which the pIC50 is 5.82. In the case of `CC(Nc1nc2c(S(=O)(=O)c3ccc(Cl)cc3)nnn2c2ccsc12)c1ccccc1` (stereo not drawn), the pIC50 is 6.55.

Turning to `CCCCNc1nc2c(S(=O)(=O)c3ccccc3)nnn2c2ccsc12`, the negative logarithm of the IC50 (pIC50) was 7.16. The value for `CC1CCCN(c2nc3c(S(=O)(=O)c4ccccc4)nnn3c3ccsc23)C1` (stereo not drawn) was 5.69. Then `O=S(=O)(c1ccccc1)c1nnn2c1nc(NC1CCCCCC1)c1sccc12`, with 6.77; and `CN(Cc1ccccc1)c1nc2c(S(=O)(=O)c3ccc(Cl)cc3)nnn2c2ccsc12`, with 5.92; and `COc1ccccc1Nc1nc2c(S(=O)(=O)c3ccc(Cl)cc3)nnn2c2ccsc12`, with 5.94.

As for `Cc1ccc(S(=O)(=O)c2nnn3c2nc(NC2CCCCCC2)c2sccc23)cc1`, the pIC50 was 6.10.

Take `Cc1ccc(C)c(S(=O)(=O)c2nnn3c2nc(NC(C)c2ccccc2)c2sccc23)c1` (stereo not drawn): the negative logarithm of the IC50 (pIC50) was 6.77. On to `COc1cccc(Nc2nc3c(S(=O)(=O)c4ccc(C)c(C)c4)nnn3c3ccsc23)c1`, for which the pIC50 was 6.07. Then `COCCCNc1nc2c(S(=O)(=O)c3ccc(Br)cc3)nnn2c2ccsc12`, with less than 5.30.

For the compound `CCc1cccc(Nc2nc3c(S(=O)(=O)c4ccc(C)cc4)nnn3c3ccsc23)c1`, the pIC50 is 5.86. Turning to `Cc1ccc(Nc2nc3c(S(=O)(=O)c4ccc(Br)cc4)nnn3c3ccsc23)cc1C`, the negative-log IC50 (pIC50) is 5.87. With `O=S(=O)(c1ccccc1)c1nnn2c1nc(Nc1ccccc1)c1sccc12`, the pIC50 is 5.30.

With `Cc1ccc(S(=O)(=O)c2nnn3c2nc(NCc2ccc4c(c2)OCO4)c2sccc23)cc1`, the pIC50 is 5.90. Take `Cc1ccc(C)c(Nc2nc3c(S(=O)(=O)c4cccc(Cl)c4)nnn3c3ccsc23)c1`: the negative-log IC50 (pIC50) was 6.13. Consider `Nc1nc2c(S(=O)(=O)c3ccc(Br)cc3)nnn2c2ccsc12`, for which the pIC50 is 6.21. The value for `COCCNc1nc2c(S(=O)(=O)c3ccccc3)nnn2c2ccsc12` was 6.72; that for `CC(Nc1nc2c(S(=O)(=O)c3ccccc3)nnn2c2ccsc12)c1ccccc1` (stereo not drawn) was 7.43; that for `O=S(=O)(c1ccc(Cl)cc1)c1nnn2c1nc(NCc1ccco1)c1sccc12` was 6.39.

On to `CC(C)CCNc1nc2c(S(=O)(=O)c3ccc(C(C)C)cc3)nnn2c2ccsc12`, for which the negative logarithm of the IC50 (pIC50) was less than 5.30. Then `O=S(=O)(c1ccccc1)c1nnn2c1nc(Nc1ccc(F)cc1)c1sccc12`, with 6.22; and `Cc1ccc(C)c(S(=O)(=O)c2nnn3c2nc(NCCC(C)C)c2sccc23)c1`, with 6.07. On to `Cc1ccc(S(=O)(=O)c2nnn3c2nc(Nc2ccc(Cl)cc2)c2sccc23)cc1C`, for which the negative-log IC50 (pIC50) was 5.84.

`O=S(=O)(c1cccc(Cl)c1)c1nnn2c1nc(NCC1CCCO1)c1sccc12` (stereo not drawn): the pIC50 was 7.54. Then `CCc1ccc(S(=O)(=O)c2nnn3c2nc(NCCc2ccccc2)c2sccc23)cc1`, with 5.98; and `COc1ccccc1CNc1nc2c(S(=O)(=O)c3ccc(Br)cc3)nnn2c2ccsc12`, with 6.03. In the case of `COCCCNc1nc2c(S(=O)(=O)c3ccccc3)nnn2c2ccsc12`, the pIC50 is 6.59. `Cc1ccc(S(=O)(=O)c2nnn3c2nc(NC(C)C)c2sccc23)cc1C`: the pIC50 was 6.12. Take `CN(Cc1ccccc1)c1nc2c(S(=O)(=O)c3ccc(Br)cc3)nnn2c2ccsc12`: the pIC50 is 5.71.

As to `Cc1ccc(S(=O)(=O)c2nnn3c2nc(NC2CCCC2)c2sccc23)cc1`, the negative-log IC50 (pIC50) was 5.69. The value for `COc1cccc(CNc2nc3c(S(=O)(=O)c4ccc(C)cc4)nnn3c3ccsc23)c1` was 5.66; that for `COc1ccccc1CNc1nc2c(S(=O)(=O)c3ccccc3)nnn2c2ccsc12` was 6.54; that for `COCCCNc1nc2c(S(=O)(=O)c3ccc(C)c(C)c3)nnn2c2ccsc12` was 5.62.

On to `CCc1ccc(S(=O)(=O)c2nnn3c2nc(Nc2cccc(C)c2)c2sccc23)cc1`, for which the pIC50 is 5.76. Then `Cc1ccc(S(=O)(=O)c2nnn3c2nc(NCc2ccco2)c2sccc23)cc1C`, with 6.11; and `COc1cccc(Nc2nc3c(S(=O)(=O)c4ccc(C(C)C)cc4)nnn3c3ccsc23)c1`, with 6.05; and `COCCNc1nc2c(S(=O)(=O)c3cccc(Cl)c3)nnn2c2ccsc12`, with 6.96.

Turning to `O=S(=O)(c1cccc(Cl)c1)c1nnn2c1nc(N1CCCCCC1)c1sccc12`, the pIC50 is 5.81. As to `Cc1ccc(S(=O)(=O)c2nnn3c2nc(NCc2cccs2)c2sccc23)cc1`, the pIC50 was 6.66. `Cc1ccc(S(=O)(=O)c2nnn3c2nc(NC2CCCCC2)c2sccc23)cc1C`: the negative logarithm of the IC50 (pIC50) was 6.09. The value for `Cc1ccc(C)c(S(=O)(=O)c2nnn3c2nc(N2CCC(C)CC2)c2sccc23)c1` was 5.70; that for `Cc1ccc(S(=O)(=O)c2nnn3c2nc(NCCc2ccccc2)c2sccc23)cc1` was 6.02.

On to `COCCNc1nc2c(S(=O)(=O)c3ccc(C)cc3)nnn2c2ccsc12`, for which the pIC50 was 5.83.

`O=S(=O)(c1cccc(Cl)c1)c1nnn2c1nc(N1CCOCC1)c1sccc12`: the pIC50 is 5.98.

On to `Cc1ccc(C)c(S(=O)(=O)c2nnn3c2nc(NCc2cccs2)c2sccc23)c1`, for which the pIC50 was 6.15. The value for `Nc1nc2c(S(=O)(=O)c3cccc(Cl)c3)nnn2c2ccsc12` was 6.16. Regarding `O=S(=O)(c1cccc(Cl)c1)c1nnn2c1nc(NCCc1ccccc1)c1sccc12`, the negative logarithm of the IC50 (pIC50) was 6.09. The value for `O=S(=O)(c1cccc(Cl)c1)c1nnn2c1nc(Nc1ccc(F)cc1)c1sccc12` was 5.60; that for `COc1ccccc1CNc1nc2c(S(=O)(=O)c3ccc(C)cc3)nnn2c2ccsc12` was 6.24.

For `Cc1ccc(S(=O)(=O)c2nnn3c2nc(NC(C)Cc2ccccc2)c2sccc23)cc1C` (stereo not drawn), the pIC50 was 6.17. `Cc1ccc(S(=O)(=O)c2nnn3c2nc(NC2CCCCC2)c2sccc23)cc1`: the negative logarithm of the IC50 (pIC50) is 6.14. As to `O=S(=O)(c1ccc(Cl)cc1)c1nnn2c1nc(NCc1ccccc1)c1sccc12`, the negative-log IC50 (pIC50) was 6.57. Turning to `CCN(Cc1ccccc1)c1nc2c(S(=O)(=O)c3cccc(Cl)c3)nnn2c2ccsc12`, the negative-log IC50 (pIC50) is 6.27. As to `O=S(=O)(c1ccc(Cl)cc1)c1nnn2c1nc(NCc1cccs1)c1sccc12`, the pIC50 was 6.19. Then `Cc1ccc(S(=O)(=O)c2nnn3c2nc(NCc2ccc(F)cc2)c2sccc23)cc1C`, with 6.28; and `Cc1ccc(Nc2nc3c(S(=O)(=O)c4ccc(C(C)C)cc4)nnn3c3ccsc23)cc1C`, with 5.95. Consider `CC(C)c1ccc(S(=O)(=O)c2nnn3c2nc(NCc2ccccc2Cl)c2sccc23)cc1`, for which the pIC50 is 5.74.

Turning to `Cc1cccc(Nc2nc3c(S(=O)(=O)c4ccc(C(C)C)cc4)nnn3c3ccsc23)c1C`, the negative-log IC50 (pIC50) is 6.00. Turning to `O=S(=O)(c1ccccc1)c1nnn2c1nc(NCc1ccccc1Cl)c1sccc12`, the negative logarithm of the IC50 (pIC50) was 7.49. Then `CCc1ccc(S(=O)(=O)c2nnn3c2nc(NCCCOC)c2sccc23)cc1`, with less than 5.30; and `Cc1ccc(C)c(S(=O)(=O)c2nnn3c2nc(NCCCc2ccccc2)c2sccc23)c1`, with 5.91. As to `COCCNc1nc2c(S(=O)(=O)c3ccc(C)c(C)c3)nnn2c2ccsc12`, the negative logarithm of the IC50 (pIC50) is 5.80. `Cc1ccc(S(=O)(=O)c2nnn3c2nc(NCC2CCCO2)c2sccc23)cc1` (stereo not drawn): the pIC50 was 6.60. The value for `O=S(=O)(c1cccc(Cl)c1)c1nnn2c1nc(NCc1ccc(F)cc1)c1sccc12` was 6.32. In the case of `O=S(=O)(c1ccc(Cl)cc1)c1nnn2c1nc(NC1CCCCC1)c1sccc12`, the pIC50 was 6.02. As to `CC(Cc1ccccc1)Nc1nc2c(S(=O)(=O)c3ccccc3)nnn2c2ccsc12` (stereo not drawn), the negative-log IC50 (pIC50) is 5.97.

On to `Cc1ccc(S(=O)(=O)c2nnn3c2nc(N(C)Cc2ccccc2)c2sccc23)cc1C`, for which the pIC50 is 5.88. Consider `Cc1ccc(S(=O)(=O)c2nnn3c2nc(Nc2cccc(F)c2)c2sccc23)cc1`, for which the pIC50 is 5.42. For `CCN(Cc1ccccc1)c1nc2c(S(=O)(=O)c3ccc(C)cc3)nnn2c2ccsc12`, the pIC50 is 6.52. The value for `CCc1ccc(S(=O)(=O)c2nnn3c2nc(NCCC(C)C)c2sccc23)cc1` was less than 5.30; that for `O=S(=O)(c1ccccc1)c1nnn2c1nc(NCc1ccccc1)c1sccc12` was 7.23. Turning to `COc1ccccc1CNc1nc2c(S(=O)(=O)c3ccc(Cl)cc3)nnn2c2ccsc12`, the pIC50 is 5.94. As to `CCc1ccc(S(=O)(=O)c2nnn3c2nc(NC(C)C)c2sccc23)cc1`, the pIC50 is 5.80. Consider `CCN(CC)c1nc2c(S(=O)(=O)c3cccc(Cl)c3)nnn2c2ccsc12`, for which the negative logarithm of the IC50 (pIC50) was 5.91. The value for `CCCCNc1nc2c(S(=O)(=O)c3ccc(C(C)C)cc3)nnn2c2ccsc12` was less than 5.30; that for `Cc1ccc(S(=O)(=O)c2nnn3c2nc(NCc2ccccc2)c2sccc23)cc1` was 6.59; that for `O=S(=O)(c1ccccc1)c1nnn2c1nc(NCc1ccc(Cl)cc1)c1sccc12` was 5.93. The value for `Cc1ccc(S(=O)(=O)c2nnn3c2nc(Nc2cccc(C)c2)c2sccc23)cc1` was 5.28; that for `O=S(=O)(c1ccccc1)c1nnn2c1nc(Nc1nc3ccccc3s1)c1sccc12` was less than 5.30. The value for `Cc1ccc(C)c(S(=O)(=O)c2nnn3c2nc(NC2CCCC2)c2sccc23)c1` was 6.23.

As for `Cc1ccc(S(=O)(=O)c2nnn3c2nc(Nc2cccc(C)c2C)c2sccc23)cc1`, the pIC50 was 6.23. Take `CC(Nc1nc2c(S(=O)(=O)c3cccc(Cl)c3)nnn2c2ccsc12)c1ccccc1` (stereo not drawn): the pIC50 is 6.82.

Regarding `COc1ccccc1CNc1nc2c(S(=O)(=O)c3ccc(C)c(C)c3)nnn2c2ccsc12`, the pIC50 was 6.33. Consider `COCCNc1nc2c(S(=O)(=O)c3ccc(Cl)cc3)nnn2c2ccsc12`, for which the negative-log IC50 (pIC50) was 5.66. The value for `Cc1ccc(C)c(S(=O)(=O)c2nnn3c2nc(NCCc2ccccc2)c2sccc23)c1` was 6.17.
